Screening results: PubChem BioAssay, Sanford-Burnham Center for Chemical Genomics
Compounds with a hit are over-represented: about 2.3% of the library has one in this group of screens.
MPTP inh: permeability transition pore inhibition; AID 602449; hit rate 1.4% among 360,000; isolated mouse mitochondria, Ca2+ swelling absorbance, 30 min; inhibition, % at 10 µM;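 active = inhibition of 50% or more, scaled per plate between neutral and stimulator controls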;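 note: 0% = DMSO wells given calcium and 100% = 1 mM EGTA wells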
SKN-1 block: inhibitors of C. elegans SKN-1 | C. elegans VP596 Pgst-4::GFP/RFP ratio, acrylamide-induced, 24 h | inhibition, % at 21.8 µM | hit rate 0.49% among 360,000;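 active = interference check ratio from 0.5 to 1.5 plus GFP to RFP signal ratio inhibition reaching or exceeding a fixed threshold, cut at about 30% in these data, passing the limit was not always enough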
ATG4B inh: ATG4B (human) cysteine protease inhibition; Q9Y4P1; AID 504462; hit rate 0.51% among 340,000; ATG4B cleavage of LC3-PLA2, NBD-HPC fluorescence, 1 h; inhibition, % at 8.33 µM; in the data active = inhibition above about 40%
Target sequence (Q9Y4P1 whole entry, looked up): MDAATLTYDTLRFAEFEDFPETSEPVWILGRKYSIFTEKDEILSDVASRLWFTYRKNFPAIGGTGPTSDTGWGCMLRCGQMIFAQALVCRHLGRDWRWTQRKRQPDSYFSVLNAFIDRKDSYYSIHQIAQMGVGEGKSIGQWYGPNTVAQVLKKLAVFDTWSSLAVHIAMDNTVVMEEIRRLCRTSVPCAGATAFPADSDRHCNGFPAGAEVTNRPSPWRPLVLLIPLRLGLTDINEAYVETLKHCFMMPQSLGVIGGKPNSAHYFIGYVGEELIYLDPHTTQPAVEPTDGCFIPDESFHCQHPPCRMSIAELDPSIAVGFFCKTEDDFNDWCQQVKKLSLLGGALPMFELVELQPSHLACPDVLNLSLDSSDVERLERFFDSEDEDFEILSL
MT1-MMP act inh: blocks activation of human MT1-MMP; P50281; HT1080 RFP-PRO-GFP cells, GFP/RFP ratio fluorescence, overnight; percent of plate control window, DMSO zero; GFP/RFP ratio change, % at 20 µM; hit rate 0.061% among 360,000; AID 651647;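 active = GFP/RFP ratio change of at least 30% with cell ATP level not reduced by more than half and red fluorescence within 50% of control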
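Assay system: HT1080 RFP-PRO-GFP cells. Benchmarks: DMSO vehicle wells and RFP-L50D-GFP reporter cell wells. Times: overnight cell settling, then overnight compound exposure, 37 °C, 5% CO2. Compound: 20 µM single dose, 1% DMSO. Read-out basis: GFP/RFP fluorescence ratio.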
* hit, by the source's call; . = not tested or not shown.

SMILES | MPTP inh | SKN-1 block | ATG4B inh | MT1-MMP act inh
COc1cc(C2Nc3cccc4cccc(c34)N2)ccc1OC(C)=O | 1 | -18 | -13 | 31*
O=c1c2cc(-c3ccccc3)sc2ncn1/N=C/c1ccco1 | 13 | 44* | 1 | -2
Clc1ccc(-c2nnc(-c3ccccc3)o2)c(Cl)c1 | 3 | 69* | -2 | 1
CC(C)OC(=O)C(C(=O)C(F)(F)F)c1cc(NS(=O)(=O)c2ccc3ccccc3c2)c2ccccc2c1O (stereo not drawn) | -14 | 3 | 51* | -44
O=C(Nc1ccccc1F)c1ccc(CSc2ccccc2)o1 | 0 | 31 | 8 | -1
COc1ccc(CCNC2=C(Cl)C(=O)N(CCc3ccccc3)C2=O)cc1OC | 0 | 5 | 12 | -5
O=C(Nc1nc2ccccc2s1)c1ccccc1 | 0 | 65* | -4 | -2
COC(=O)c1cc(-c2cccc(OC)c2)n[nH]1 | -3 | 37* | 7 | 4
Cc1ccc(C(=O)O/N=C(\N)c2ccccn2)c(Cl)c1 | 1 | -12 | 1 | -9
Nc1c(Br)cc(Br)c2c1-c1ccc([N+](=O)[O-])cc1C2 | 3 | 10 | 8 | 3
Cc1ccc(O)c(-n2nc3ccccc3n2)c1 | 0 | -1 | 8 | 5
c1ccc(OCc2nc(-c3cccs3)no2)cc1 | 0 | 40* | -5 | 5
CC1CCN(S(=O)(=O)c2ccc(C(=O)N3CCOCC3)cc2)CC1 | -1 | 39* | -3 | 1
Cc1cc(C)nc(/N=C(\N)Nc2ccc(OCc3ccccc3)cc2)n1 | 34 | 1 | 5 | -4
CCOC(=O)C1CCN(C(=O)c2ccc3c(c2)S(=O)(=O)c2ccccc2C3=O)CC1 | 0 | 36* | -3 | 3
Cc1cc(=O)[nH]c(SCC(=O)Nc2ccc(F)cc2)c1C#N | 6 | 4 | 3 | 3
CC(=O)COc1ccc2c3c(c(=O)oc2c1C)CCCCC3 | -1 | 15 | -1 | 5
COC(=O)c1ccc(-c2ccc(Cl)cc2)nc1C | 0 | 51* | -5 | -2
CCN(CC)S(=O)(=O)c1cccc2c(N(C)C)cccc12 | 26 | 45* | 3 | -2
Fc1ccc(-c2nnc(-c3ccc(Cl)cc3Cl)o2)cc1 | 0 | 48* | -3 | -4
C=CCOc1c2ccc(C(=O)NCCc3ccc(C)cc3)cc2nn1C | -1 | 4 | -11 | 5
CCN(CC)C(=O)Oc1ccc(Br)c2ccccc12 | 2 | 37* | 6 | -1
CCCNCc1cc(OC)c(OCC(=O)NCCc2ccccc2)cc1Br | 16 | 3 | 3 | 0
COc1ccccc1NS(=O)(=O)c1ccc(-c2cnc(C3CC3)o2)cc1 | -1 | 12 | -6 | -2
Clc1ccc2nc(-c3ccc(Br)s3)cn2c1 | 6 | 70* | 8 | 8
SMILES | MPTP inh | SKN-1 block | ATG4B inh | MT1-MMP act inh
O=C(CSc1ccc([N+](=O)[O-])cn1)Nc1ccc2[nH]c(=O)[nH]c2c1 | 0 | -2 | -12 | 2
COc1cc(NC(=O)Cc2ccccc2)ccc1NC(=O)c1ccccc1 | 0 | 8 | -3 | -1
COCCN(C(=O)/C=C/c1ccccc1)c1c(N)n(Cc2ccccc2)c(=O)[nH]c1=O | 2 | 52* | -5 | -12
CC1CCC(C(C)C)C(OC(=O)Cn2c(-c3ccc(Br)cc3)[n+](C)c3ccccc32)C1 (stereo not drawn) | 5 | -7 | 20 | -47
Fc1ccc(OCc2nc(-c3cccs3)no2)cc1 | 0 | 39* | -2 | 3
Cc1ccc(Nc2cc(C)nc(-c3ccccc3O)n2)cc1 | 29 | 7 | -5 | 3
Cc1ccc(S(=O)(=O)NNC(=O)C(=O)NNS(=O)(=O)c2ccc(C)cc2)cc1 | 1 | 3 | 8 | 3
Cc1cc(N/N=C(/CCC(=O)O)C(=O)O)nc2ccccc12 | 1 | -1 | 6 | 7
Cc1cccc(NC(=O)COC(=O)CN2C(=O)c3ccccc3C2=O)c1C | 0 | 16 | . | -2
CC1Cc2ccccc2N1S(=O)(=O)c1cccc(C(=O)NCCCO)c1 (stereo not drawn) | -5 | 11 | -7 | 0
O=C(Nc1ccccc1-c1ccccc1)c1ccccc1 | 0 | 9 | 5 | -1
CC(=O)c1ccc2c(c1)C1C=CCC1C(c1ccc(S(=O)(=O)N3CCOCC3)cc1)N2 (stereo not drawn) | 2 | -2 | -5 | 5
c1ccc(N=Nc2ccc3cccccc2-3)cc1 | 3 | 45* | 5 | 6
COc1ccc(CNC(C)C2COc3ccccc3O2)c(OC)c1 (stereo not drawn) | 4 | 37* | 2 | -4
CCOc1cc(CNCCSc2nnnn2C)cc(Br)c1OCc1ccccc1F | 5 | 39* | -11 | -2
CCN1CCN(c2cc(C)c3cc(NC(=S)N4CCCCC4)ccc3n2)CC1 | 0 | 38* | 3 | 2
CCCOc1ccc(-c2nnc(-c3ccco3)o2)cc1 | 3 | 79* | 3 | 4
COc1ccc(-c2cn(-c3ccc(C)cc3)c(=O)n2CC(=O)Nc2ccc(OC)cc2OC)cc1 | -3 | 38* | -7 | 0
Cc1ccc(C(=O)n2nc(-c3cccnc3)nc2N)cc1 | 2 | 37* | -2 | 2
Cc1cccc(N/C=C/C(=O)c2cccs2)c1C | 20 | 44* | 26 | -4
COc1ccc(C(C(=O)OCCN(C)C)c2ccccc2)cc1 (stereo not drawn) | 1 | 18 | -4 | 4
Cc1c(-c2nc(-c3cccnc3)no2)cccc1[N+](=O)[O-] | 1 | 42* | 5 | 2
Cc1ccc(-n2nc3c(N4CCC(C(=O)N5CCCCCC5)CC4)nnc(C)c3c2C)cc1 | 0 | -10 | 71* | 0
CC(C)CCNC(=O)NC(=O)COC(=O)/C=C/c1cccc([N+](=O)[O-])c1 | 1 | 14 | -6 | 4
Cc1c(C(N)=O)sc2ncn(CC(=O)N(C)C3CCCCC3)c(=O)c12 | 2 | 6 | -7 | 3
SMILES | MPTP inh | SKN-1 block | ATG4B inh | MT1-MMP act inh
CN(N=O)c1ccc(CC2CCc3ccccc32)cc1 (stereo not drawn) | 2 | 44* | 5 | 3
COc1cccc(-c2noc(-c3ccoc3C)n2)c1 | -2 | 56* | -1 | -3
CC(=O)N1/C(=C/c2ccc(N(C)C)cc2)C(=O)c2ccccc21 | 17 | 35* | 5 | 6
CC(C)C(CCNCc1ccccn1)c1ccc(Cl)cc1 (stereo not drawn) | 0 | 38* | 3 | 2
N/C(=N\OC(=O)c1ccc(Cl)cc1Cl)c1ccncc1 | -1 | 40* | -4 | 1
Fc1ccc(CSc2nnc(-c3ccco3)o2)cc1 | 1 | 71* | -6 | 1
Fc1ccc(-c2nc3ccc(Br)cn3c2Cc2ccccc2C(F)(F)F)cc1 | 0 | 51* | . | 0
CC(=O)Nc1ccc(-c2ccnc3c2CC(C)(C(=O)Nc2cccc(C(F)(F)F)c2)O3)cc1 (stereo not drawn) | 2 | -1 | . | 1
CCN=c1scc(-c2ccc(F)cc2)n1/N=C/c1ccccn1 | 4 | 45* | -13 | 1
Cc1ccc(C=Cc2ccccn2)cc1 | 1 | 43* | . | 3
COC(=O)CNc1nc(C2CC2)nc2c1nnn2Cc1ccccc1Cl | 1 | 2 | -2 | -1
